Reference: ChEMBL document CHEMBL2424590, “4-[18F]Fluoro-m-hydroxyphenethylguanidine: a radiopharmaceutical for quantifying regional cardiac sympathetic nerve density with positron emission tomography” (J Med Chem, 2013)

Legend:
[1] = tested on: Blood; test: Biodistribution in Sprague-Dawley rat blood at 20 to 120 uCi, iv after 30 mins by gamma counting analysis; format: ADME, organism-based; conditions: in vivo, 0.5 h
How it was run: (§1)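 Sprague-Dawley rats (280–330 g), 2 male and 2 female per time point (5, 30, 60, 120 min), under light isoflurane, received a tail-vein bolus of 20–120 μCi tracer in 0.05–0.10 mL isotonic 60 mM sodium phosphate, pH 5.4. Tissues were weighed and gamma-counted. Decay-corrected dpm/g was normalized to injected dpm per kg body weight (%ID·kg/g).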

[2] = tested on: Nucleic Acid; test: Ratio of drug level in heart to liver in rhesus macaque monkey at 5 to 6 mCi, iv after 90 mins by PET analysis; format: ADME, organism-based, Macaca mulatta; conditions: in vivo, 1.5 h
[3] = tested on: Muscle tissue; test: Biodistribution in Sprague-Dawley rat muscle at 20 to 120 uCi, iv after 30 mins by gamma counting analysis; format: ADME, organism-based; conditions: in vivo, 0.5 h; how it was run: as §1
[4] = tested on: Bone; test: Biodistribution in Sprague-Dawley rat bone at 20 to 120 uCi, iv after 30 mins by gamma counting analysis; format: ADME, organism-based, Bone element; conditions: in vivo, 0.5 h; how it was run: as §1
[5] = Drug metabolism in rhesus macaque monkey spinal column assessed as fluorine-18 level at 5 to 6 mCi, iv after 90 mins by sagittal PET analysis; format: ADME, organism-based, Macaca mulatta; conditions: in vivo, 1.5 h
[6] = Drug uptake in rhesus macaque monkey heart at 5 to 6 mCi, iv after 90 mins by PET analysis in presence of 0.010 mg/kg to 1 mg/kg desipramine; format: ADME, organism-based, Macaca mulatta; conditions: in vivo, 1.5 h
How it was run: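 Same monkey for all studies. Desipramine (0.010, 0.0316, 0.10 or 1.0 mg/kg; n = 1 each) in 2.0 mL saline infused i.v. over 20 min, with tracer injected 10 min after the infusion ended; 4 control studies. ROIs on myocardium and basal LV blood pool drawn on summed final four frames. Cp(t) derived from Cwb(t) × intact fraction × Cp/Cwb. Ki from compartmental modelling and Kp as Patlak slope, fitted against DMI dose to a variable-slope sigmoidal model.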

[7] = tested on: Rattus norvegicus; test: Biodistribution in Sprague-Dawley rat uterus at 20 to 120 uCi, iv after 5 mins by gamma counting analysis; format: ADME, organism-based; conditions: in vivo
How it was run: (§2)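 Male and female rats (2 per sex per time point, 280–330 g) under light isoflurane given tail-vein bolus of 20–120 μCi tracer in 0.05–0.10 mL isotonic 60 mM sodium phosphate, pH 5.4. Tissues sampled at 5, 30, 60 or 120 min, weighed and gamma-counted. Decay-corrected dpm per gram normalised to injected dpm and body weight, given as %ID·kg/g.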

[8] = tested on: Nucleic Acid; test: Ratio of drug level in plasma to whole blood in rhesus macaque monkey at 5 to 6 mCi, iv by RP-HPLC analysis; format: ADME, organism-based, Macaca mulatta; conditions: in vivo
How it was run: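 Venous monkey blood samples taken during PET were centrifuged 1 min at 12000 × g to separate plasma from RBCs. 0.1 mL aliquots of whole blood and plasma were gamma-counted, and decay-corrected counts gave Cp/Cwb for each sample. A pre-scan sample spiked with 0.1 mCi tracer was incubated 60–70 min at 37 °C and processed the same way.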

[9] = tested on: Kidney; test: Biodistribution in Sprague-Dawley rat kidney at 20 to 120 uCi, iv after 5 mins by gamma counting analysis; format: ADME, organism-based; conditions: in vivo; how it was run: as §1
[10] = tested on: Bone; test: Biodistribution in Sprague-Dawley rat bone at 20 to 120 uCi, iv after 120 mins by gamma counting analysis; format: ADME, organism-based, Bone element; conditions: in vivo, 2 h; how it was run: as §1
[11] = tested on: Testes; test: Biodistribution in Sprague-Dawley rat testes at 20 to 120 uCi, iv after 5 mins by gamma counting analysis; format: ADME, organism-based, Testis; conditions: in vivo; how it was run: as §2
[12] = tested on: Liver; test: Biodistribution in Sprague-Dawley rat liver at 20 to 120 uCi, iv after 30 mins by gamma counting analysis; format: ADME, organism-based; conditions: in vivo, 0.5 h; how it was run: as §1
[13] = tested on: Blood; test: Biodistribution in Sprague-Dawley rat blood at 20 to 120 uCi, iv after 120 mins by gamma counting analysis; format: ADME, organism-based; conditions: in vivo, 2 h; how it was run: as §1
[14] = tested on: Heart; test: Biodistribution in Sprague-Dawley rat heart at 20 to 120 uCi, iv after 60 mins by gamma counting analysis; format: ADME, organism-based; conditions: in vivo, 1 h; how it was run: as §1
[15] = tested on: Liver; test: Biodistribution in Sprague-Dawley rat liver at 20 to 120 uCi, iv after 5 mins by gamma counting analysis; format: ADME, organism-based; conditions: in vivo; how it was run: as §1
[16] = tested on: Spleen; test: Biodistribution in Sprague-Dawley rat spleen at 20 to 120 uCi, iv after 5 mins by gamma counting analysis; format: ADME, organism-based; conditions: in vivo; how it was run: as §2
[17] = tested on: Kidney; test: Biodistribution in Sprague-Dawley rat kidney at 20 to 120 uCi, iv after 60 mins by gamma counting analysis; format: ADME, organism-based; conditions: in vivo, 1 h; how it was run: as §1
[18] = tested on: Liver; test: Biodistribution in Sprague-Dawley rat liver at 20 to 120 uCi, iv after 120 mins by gamma counting analysis; format: ADME, organism-based; conditions: in vivo, 2 h; how it was run: as §1
[19] = tested on: Testes; test: Biodistribution in Sprague-Dawley rat testes at 20 to 120 uCi, iv after 60 mins by gamma counting analysis; format: ADME, organism-based, Testis; conditions: in vivo, 1 h; how it was run: as §2
[20] = tested on: Testes; test: Biodistribution in Sprague-Dawley rat testes at 20 to 120 uCi, iv after 120 mins by gamma counting analysis; format: ADME, organism-based, Testis; conditions: in vivo, 2 h; how it was run: as §2
[21] = tested on: Rattus norvegicus; test: Biodistribution in Sprague-Dawley rat uterus at 20 to 120 uCi, iv after 30 mins by gamma counting analysis; format: ADME, organism-based; conditions: in vivo, 0.5 h; how it was run: as §2
[22] = tested on: Adrenal; test: Biodistribution in Sprague-Dawley rat adrenal at 20 to 120 uCi, iv after 60 mins by gamma counting analysis; format: ADME, organism-based, Adrenal tissue; conditions: in vivo, 1 h; how it was run: as §1
[23] = tested on: Lung; test: Biodistribution in Sprague-Dawley rat lung at 20 to 120 uCi, iv after 120 mins by gamma counting analysis; format: ADME, organism-based; conditions: in vivo, 2 h; how it was run: as §1
[24] = tested on: Adrenal; test: Biodistribution in Sprague-Dawley rat adrenal at 20 to 120 uCi, iv after 30 mins by gamma counting analysis; format: ADME, organism-based, Adrenal tissue; conditions: in vivo, 0.5 h; how it was run: as §1
[25] = Drug metabolism in rhesus macaque monkey spinal column assessed as fluorine-18 level at 5 to 6 mCi, iv after 90 mins by transaxial PET analysis; format: ADME, organism-based, Macaca mulatta; conditions: in vivo, 1.5 h
[26] = Drug uptake in rhesus macaque monkey adrenal glands 5 to 6 mCi, iv after 90 mins by PET analysis; format: ADME, organism-based, Macaca mulatta, Adrenal gland; conditions: in vivo, 1.5 h
[27] = Drug uptake in rhesus macaque monkey cortex 5 to 6 mCi, iv after 90 mins by PET analysis; format: ADME, organism-based, Macaca mulatta; conditions: in vivo, 1.5 h
[28] = tested on: Blood; test: Biodistribution in Sprague-Dawley rat blood at 20 to 120 uCi, iv after 5 mins by gamma counting analysis; format: ADME, organism-based; conditions: in vivo; how it was run: as §1
[29] = tested on: Ovary; test: Biodistribution in Sprague-Dawley rat ovary at 20 to 120 uCi, iv after 5 mins by gamma counting analysis; format: ADME, organism-based, Female gonad; conditions: in vivo
How it was run: as §1, with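 “g)” for “g), 2 male and 2 female per time point (5, 30, 60, 120 min),”, “isoflurane” for “isoflurane,”, “Sampling was at 5, 30, 60 or 120 min. […]” for “Tissues”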

[30] = Drug uptake in rhesus macaque monkey adrenal glands 5 to 6 mCi, iv after 90 mins by PET analysis in presence of desipramine; format: ADME, organism-based, Macaca mulatta, Adrenal gland; conditions: in vivo, 1.5 h
[31] = Drug uptake in rhesus macaque monkey lung at 5 to 6 mCi, iv after 90 mins by PET analysis; format: ADME, organism-based, Macaca mulatta; conditions: in vivo, 1.5 h
[32] = tested on: Heart; test: Biodistribution in Sprague-Dawley rat heart at 20 to 120 uCi, iv after 120 mins by gamma counting analysis; format: ADME, organism-based; conditions: in vivo, 2 h; how it was run: as §1
[33] = tested on: Ovary; test: Biodistribution in Sprague-Dawley rat ovary at 20 to 120 uCi, iv after 30 mins by gamma counting analysis; format: ADME, organism-based, Female gonad; conditions: in vivo, 0.5 h
How it was run: as §1, with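 “g)” for “g), 2 male and 2 female per time point (5, 30, 60, 120 min),”, “isoflurane” for “isoflurane,”, “Sampling was at 5, 30, 60 or 120 min. […]” for “Tissues”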

[34] = tested on: Brain; test: Biodistribution in Sprague-Dawley rat brain at 20 to 120 uCi, iv after 5 mins by gamma counting analysis; format: ADME, organism-based; conditions: in vivo; how it was run: as §1
[35] = tested on: Lung; test: Biodistribution in Sprague-Dawley rat lung at 20 to 120 uCi, iv after 5 mins by gamma counting analysis; format: ADME, organism-based; conditions: in vivo; how it was run: as §1

N=C(N)NCCc1ccc([18F])c(O)c1 showed a Drug uptake [1] of 0.022 %ID·kg/g, a Ratio [2] of 2.5 and a Drug uptake [3] of 0.025 %ID·kg/g. For the same compound, the Drug uptake [4] was 0.039 %ID·kg/g, the Drug metabolism [5] was “Active” and the Drug uptake [6] was “Not Active”. The Drug uptake [7] was 0.268 %IDKg/g, the Ratio [8] was 1.25 and the Drug uptake [9] was 1.398 %IDKg/g. It also gave a Drug uptake [10] of 0.016 % ID/g, a Drug uptake [11] of 0.018 %IDKg/g and a Drug uptake [12] of 0.406 %IDKg/g. It also gave a Drug uptake [13] of 0.009 % ID/g, a Drug uptake [14] of 0.526 %IDKg/g and a Drug uptake [15] of 0.477 %IDKg/g. The Drug uptake [16] was 0.268 %IDKg/g, the Drug uptake [17] was 0.186 %IDKg/g and the Drug uptake [18] was 0.233 %IDKg/g. The Drug uptake [19] was 0.008 %IDKg/g, the Drug uptake [20] was 0.004 %IDKg/g and the Drug uptake [21] was 0.155 %IDKg/g. The Drug uptake [22] was 0.193 %IDKg/g, the Drug uptake [23] was 0.036 %IDKg/g and the Drug uptake [24] was 0.181 %IDKg/g. For the same compound, the Drug metabolism [25] was “Active”, the Drug uptake [26] was “Active” and the Drug uptake [27] was “Active”. The Drug uptake [28] was 0.062 %ID·kg/g, the Drug uptake [29] was 0.194 %IDKg/g and the Drug uptake [30] was “Not Active”. For the same compound, the Drug uptake [31] was “Not Active”, the Drug uptake [32] was 0.347 %IDKg/g and the Drug uptake [33] was 0.171 %IDKg/g. For the same compound, the Drug uptake [34] was 0.004 %IDKg/g and the Drug uptake [35] was 0.267 %IDKg/g.
